# From PMC5891368 (European journal of medicinal chemistry, 2018)
# “Also recorded” adds a separate entry of the source.
# Assays:
# phosphorylation of Akt = test: Western blot, CXCL12 induced phosphorylation of Akt; assay type: cell-based; settings: dose-dependent
# In short: (§1)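 Rabbit monoclonal primaries (1:500, overnight, 4 °C) were phospho-Akt Ser473 with pan-Akt for Akt, and phospho-p44/42 MAPK Thr202/Tyr204 with total p44/42 for p44/42. Detection used HRP goat anti-rabbit (1:10000, 1 h) and enhanced chemiluminescence.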
# MCF-7 cells = test: cytotoxicity, cell viability; assay type: cell-based; settings: MCF-7 (CXCR4-positive); MTT; 72 h
# In short: (§2)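 Cells were seeded at 3000 per well in 96-well plates and grown 24 h at 37 °C in a CO2 incubator. They were then exposed at 37 °C to test compound or vehicle control. CellTiter 96AQ (MTT-type) reagent was added for a further 2 h, and absorbance was read at 490 nm.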
# 184A1N4 cells = test: cytotoxicity, cell viability; assay type: cell-based; settings: 184A1N4 (CXCR4-negative); MTT; 72 h
# In short: as §2
# MDA-MB-231 cells [1] = test: cytotoxicity, cell viability; assay type: cell-based, human; settings: MDA-MB-231 (CXCR4-positive); up to 10 μM; MTT
# In short: as §2
# [2] = system: phosphorylation of p44/42; test: Western blot, CXCL12 induced phosphorylation of p44/42; assay type: cell-based
# In short: as §1
# SKBR3 cells = test: cytotoxicity, cell viability; assay type: cell-based; settings: SKBR3 (CXCR4-positive); MTT; 72 h
# In short: as §2
# xylene-induced ear edema [3] = test: xylene-induced ear edema model; assay type: in vivo, mouse; settings: after treatment with compound
# MCF-10A cells = test: cytotoxicity, cell viability; assay type: cell-based; settings: up to 10 μM, MTT
# AC1-ExR cells = test: cytotoxicity, cell viability; assay type: cell-based; settings: AC1-ExR (CXCR4-positive); MTT; 72 h
# In short: as §2
# MDA-MB-231 cells [4] = test: Matrigel invasion assay induced by CXCR4/CXCL12; assay type: cell-based; settings: Homo sapiens, MDA-MB-231, 22 h, read-out: inhibition of Matrigel invasion
# In short: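 MDA-MB-231 cells were pre-treated with test compound at 100 nM and then seeded in the top chamber of a Matrigel invasion chamber in serum-free medium. CXCL12α at 200 ng/mL in the bottom chamber served as chemoattractant. After 22 h in a humidified incubator, non-invading cells were swabbed off. Invading cells were methanol-fixed, stained with H&E and counted to give percent invasion.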
# xylene-induced ear edema [5] = settings: mouse, in vivo; cited from earlier work
Compound,active concentration for inhibition of Akt phosphorylation (phosphorylation of Akt) [nM],antiproliferative activity / cytotoxicity (MCF-7 cells),antiproliferative activity / cytotoxicity (184A1N4 cells),antiproliferative activity / cytotoxicity (MDA-MB-231 cells [1]),concentration suppressing phosphorylation of p44 [2] [nM],antiproliferative activity / cytotoxicity (SKBR3 cells),number of inflammatory cells in inflammatory tissues (histological analysis) (xylene-induced ear edema [3]),swollen volume and thickness of the mouse ear (histological analysis) (xylene-induced ear edema [3]),antiproliferative activity / cytotoxicity (MCF-10A cells),antiproliferative activity / cytotoxicity (AC1-ExR cells),inhibition at 0.1 µM (MDA-MB-231 cells [4]) [%],toxicity in this animal model (xylene-induced ear edema [5])
"O=C(NCc1ccc(CNS(=O)(=O)c2ccccc2)cc1)c1ccc(CNc2ncccn2)cc1 [Compound 7a, N-(4-(phenylsulfonamidomethyl)benzyl)-4-((pyrimidin-2-ylamino)methyl)benzamide]",1,no statistically significant differences,no statistically significant differences,did not inhibit the proliferation; also recorded: no statistically significant differences,0.1,no statistically significant differences,significantly decreased,significantly reduced,did not inhibit the proliferation,no statistically significant differences,,
c1cc(CN2CCCNCCNCCCNCC2)ccc1CN1CCCNCCNCCCNCC1 [AMD3100],,,,,,,,,,,55,serious toxicity
